ChEMBL document CHEMBL2021913, “Synthesis and biological evaluation of some novel thiazole substituted benzotriazole derivatives” (2012)
Values after ≈ are worked out from the molar mass of the structure shown. Active and inactive are the calls of the source. The calls are words filed in the database; no cut-off is given here.

How the values were obtained:
Type in all cases: functional
Aspergillus niger [1] = assay: Antimicrobial activity against Aspergillus niger 545 at 128 ug/disc at 37 degC after 24 to 72 hrs by agar-well diffusion assay; details: read-out: DIZ
In short: (§1)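 Potato dextrose agar base plates overlaid with seeded agar cooled to 40 °C and inoculated with spores from 10-day cultures, final 1 × 10⁶ spores/mL. Compounds dissolved in DMSO at 128 µg/mL and applied on 6 mm filter-paper discs placed on chilled seeded medium. Nystatin positive control, DMSO negative control. Incubation 24–72 h at 37 °C. Inhibition zone diameter read by vernier caliper.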

Staphylococcus aureus [2] = assay: Antimicrobial activity against Staphylococcus aureus 2079 at 128 ug/disc at 35 degC after 24 hrs by agar-well diffusion assay; details: for zone of inhibition at 128 µg/disc: Staphylococcus aureus, 2079, 24 h, read-out: DIZ
In short: (§2)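 Agar-well diffusion: 24 h bacterial cultures adjusted to 0.5 McFarland (1.5 × 10⁸ CFU/mL) and mixed into molten Mueller-Hinton agar before pouring. 6 mm wells punched and each filled with 50 µL of compound stock or control. Plates incubated 35 °C for 24 h. Zone of growth inhibition diameter measured with vernier caliper.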

Bacillus subtilis [3] = assay: Antimicrobial activity against Bacillus subtilis 2250 at 128 ug/disc at 35 degC after 24 hrs by agar-well diffusion assay; details: for zone of inhibition at 128 µg/disc: Bacillus subtilis, 2250, 24 h, read-out: DIZ; in short: as §2
Pseudomonas aeruginosa [4] = assay: Antimicrobial activity against Pseudomonas aeruginosa 2036 at 128 ug/disc at 35 degC after 24 hrs by agar-well diffusion assay; details: for zone of inhibition at 128 µg/disc: Pseudomonas aeruginosa, 2036, 24 h, read-out: DIZ; in short: as §2
Candida albicans [5] = assay: Antimicrobial activity against Candida albicans 3471 at 35 degC after 48 hrs by CLSI method based antimicrobial assay; details: Candida albicans, 3471, 48 h; for MFC: read-out: MFC99.9
In short: (§3)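 Broth microdilution following CLSI guidelines over 256 to 1 µg/mL. MIC90 is the lowest concentration completely inhibiting growth. For MFC, 0.1 mL from each tube spread on agar and CFU counted after 48 h at 35 °C; MFC is lowest concentration killing 99.9% of inoculum. MFC/MIC ratio calculated: […], ≤4 as fungicidal.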

Escherichia coli [6] = assay: Antimicrobial activity against Escherichia coli 2109 at 128 ug/disc at 35 degC after 24 hrs by agar-well diffusion assay; details: for zone of inhibition at 128 µg/disc: Escherichia coli, 2109, 24 h, read-out: DIZ; in short: as §2
Staphylococcus aureus [7] = assay: Antimicrobial activity against Staphylococcus aureus 2079 at 35 degC after 18 to 24 hrs by NCCLS method based antimicrobial assay; details: for MBC: read-out: MBC99.9
Pseudomonas aeruginosa [8] = assay: Antimicrobial activity against Pseudomonas aeruginosa 2036 at 35 degC after 18 to 24 hrs by NCCLS method based antimicrobial assay; details: for MBC: read-out: MBC99.9
Escherichia coli [9] = assay: Antimicrobial activity against Escherichia coli 2109 at 35 degC after 18 to 24 hrs by NCCLS method based antimicrobial assay; details: for MBC: read-out: MBC99.9
Aspergillus niger [10] = assay: Ratio of MFC99.9 to MIC90 for Aspergillus niger 545 at 35 degC after 48 hrs by CLSI method based antimicrobial assay; in short: as §3
Candida albicans [11] = assay: Antimicrobial activity against Candida albicans 3471 at 128 ug/disc at 37 degC after 24 to 72 hrs by agar-well diffusion assay; details: read-out: DIZ; in short: as §1
Aspergillus niger [12] = assay: Antimicrobial activity against Aspergillus niger 545 at 35 degC after 48 hrs by CLSI method based antimicrobial assay; details: Aspergillus niger, 545, 48 h; for MFC: read-out: MFC99.9; in short: as §3
Bacillus subtilis [13] = assay: Antimicrobial activity against Bacillus subtilis 2250 at 35 degC after 18 to 24 hrs by NCCLS method based antimicrobial assay; details: for MBC: read-out: MBC99.9
Candida albicans [14] = assay: Ratio of MFC99.9 to MIC90 for Candida albicans 3471 at 35 degC after 48 hrs by CLSI method based antimicrobial assay; in short: as §3

SMILES	zone of inhibition at 128 µg/disc (Aspergillus niger [1]) [mm]	zone of inhibition at 128 µg/disc (Staphylococcus aureus [2]) [mm]	diameter of the inhibition zone (DIZ) (Pseudomonas aeruginosa [4])	MIC (Candida albicans [5]) [µg/mL]	MFC (Candida albicans [5]) [µg/mL]	diameter of the inhibition zone (DIZ) (Escherichia coli [6])	MIC (Staphylococcus aureus [7])	MBC (Staphylococcus aureus [7]) [µg/mL]	MBC99.9 (Pseudomonas aeruginosa [8])	MIC (Pseudomonas aeruginosa [8])	MBC99.9 (Escherichia coli [9])	MIC (Escherichia coli [9])	Ratio (Aspergillus niger [10])	zone of inhibition at 128 µg/disc (Candida albicans [11]) [mm]	MIC (Aspergillus niger [12]) [µg/mL]	MFC (Aspergillus niger [12]) [µg/mL]	MIC (Bacillus subtilis [13])	Ratio (Candida albicans [14])	zone of inhibition at 128 µg/disc (Bacillus subtilis [3]) [mm]	MBC (Bacillus subtilis [13]) [µg/mL]	other results
Fc1ccc(-c2csc(N/N=C(/Cn3nnc4ccccc43)c3cc(C(F)(F)F)cc(C(F)(F)F)c3)n2)cc1	16.8	24.3	inactive	32 (≈ 56.7 µM)	128 (≈ 227 µM)	inactive	32 µg/mL (≈ 56.7 µM)	64 (≈ 113 µM)	inactive	inactive	inactive	inactive	2	18.4	32 (≈ 56.7 µM)	64 (≈ 113 µM)	inactive	4			diameter of the inhibition zone (DIZ) (Bacillus subtilis [3]): inactive; MBC99.9 (Bacillus subtilis [13]): inactive
O=[N+]([O-])c1ccc(-c2csc(N/N=C(/Cn3nnc4ccccc43)c3ccc(F)cc3)n2)cc1	16.2		inactive	32 (≈ 67.6 µM)	64 (≈ 135 µM)	inactive	inactive		inactive	inactive	inactive	inactive	4	18.7	32 (≈ 67.6 µM)	128 (≈ 270 µM)	128 µg/mL (≈ 270 µM)	2	14.9	256 (≈ 541 µM)	diameter of the inhibition zone (DIZ) (Staphylococcus aureus [2]): inactive; MBC99.9 (Staphylococcus aureus [7]): inactive
Fc1ccc(/C(Cn2nnc3ccccc32)=N\Nc2nc(-c3cc(C(F)(F)F)cc(C(F)(F)F)c3)cs2)cc1	17.5	19.2	inactive	32 (≈ 56.7 µM)	64 (≈ 113 µM)	inactive	128 µg/mL (≈ 227 µM)	128 (≈ 227 µM)	inactive	inactive	inactive	inactive	4	17.4	32 (≈ 56.7 µM)	128 (≈ 227 µM)	32 µg/mL (≈ 56.7 µM)	2	24.1	64 (≈ 113 µM)	
Fc1ccc(-c2csc(N/N=C(/Cn3nnc4ccccc43)c3ccc(Cl)cc3)n2)cc1	20.1	24.7		16 (≈ 34.6 µM)	64 (≈ 138 µM)		64 µg/mL (≈ 138 µM)	32 (≈ 69.1 µM)		128 µg/mL (≈ 276 µM)		64 µg/mL (≈ 138 µM)	2	21.3	16 (≈ 34.6 µM)	32 (≈ 69.1 µM)	128 µg/mL (≈ 276 µM)	4	16.9	128 (≈ 276 µM)	zone of inhibition at 128 µg/disc (Pseudomonas aeruginosa [4]): 14.3 mm; zone of inhibition at 128 µg/disc (Escherichia coli [6]): 17.6 mm; MBC (Pseudomonas aeruginosa [8]): 256 µg/mL (≈ 553 µM); MBC (Escherichia coli [9]): 128 µg/mL (≈ 276 µM)
Clc1ccc(/C(Cn2nnc3ccccc32)=N\Nc2nc(-c3ccc(Br)cc3)cs2)cc1	15.2		inactive	32 (≈ 61.1 µM)	128 (≈ 244 µM)	inactive	inactive		inactive	inactive	inactive	inactive	1	18	64 (≈ 122 µM)	64 (≈ 122 µM)	128 µg/mL (≈ 244 µM)	4	13.8	256 (≈ 489 µM)	diameter of the inhibition zone (DIZ) (Staphylococcus aureus [2]): inactive; MBC99.9 (Staphylococcus aureus [7]): inactive
Clc1ccc(/C(Cn2nnc3ccccc32)=N\Nc2nc(-c3ccc(Cl)cc3)cs2)cc1	18.2	27.9		16 (≈ 33.4 µM)	32 (≈ 66.8 µM)		64 µg/mL (≈ 134 µM)	32 (≈ 66.8 µM)		128 µg/mL (≈ 267 µM)	inactive	inactive	1	21	32 (≈ 66.8 µM)	32 (≈ 66.8 µM)	32 µg/mL (≈ 66.8 µM)	2	25.1	64 (≈ 134 µM)	zone of inhibition at 128 µg/disc (Pseudomonas aeruginosa [4]): 11.3 mm; MBC (Pseudomonas aeruginosa [8]): 128 µg/mL (≈ 267 µM)
Fc1ccc(/C(Cn2nnc3ccccc32)=N\Nc2nc(-c3ccc(F)cc3)cs2)cc1	19.1	20.1		16 (≈ 35.8 µM)	32 (≈ 71.7 µM)		64 µg/mL (≈ 143 µM)	128 (≈ 287 µM)		128 µg/mL (≈ 287 µM)		128 µg/mL (≈ 287 µM)	4	21.1	16 (≈ 35.8 µM)	64 (≈ 143 µM)	64 µg/mL (≈ 143 µM)	2		128 (≈ 287 µM)	zone of inhibition at 128 µg/disc (Pseudomonas aeruginosa [4]): 11.8 mm; zone of inhibition at 128 µg/disc (Escherichia coli [6]): 15 mm; MBC (Pseudomonas aeruginosa [8]): 256 µg/mL (≈ 573 µM); MBC (Escherichia coli [9]): 128 µg/mL (≈ 287 µM)
